In the library only some 5% were active in any assay of this set; here they are far more common.
Beta apoptosis – beta cell apoptosis inhibition; INS-1E cytokine-induced death, ATP luminescence, 48 h; percent of positive-control rescue, neutral wells zero; actives 0.8% (n = 300,000); protection from apoptosis, % (test concentration not listed); AID 435005;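 active = Every replicate reaches about 75%, or at least half do and their mean reaches it too, limit read from the data; inconclusive = At least half of replicates reach the limit but their mean does not; inactive = Under half of replicates reach the limit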;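 also: 0% = cytokine-treated negative control wells and 100% = positive control rescue; higher means more ATP so stronger rescue from cytokine killing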
CHOP UPR activ – activators of apoptotic arm of unfolded protein response (CHOP). actives 0.34% (n = 330,000). activation, % at 10 µM. CHO-CHOP luciferase reporter, UPR activation, luminescence; percent of tunicamycin response over DMSO baseline;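 active = at 10 µM dose, activation of 40% or more, normalized to positive control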;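 also: 100% = tunicamycin at 10 µg/mL and 0% = DMSO alone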
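assay system = CHO CHOP reporter cells | amount = 500 CHO-CHOP cells per well | buffer or medium = F12 with 10% FBS | incubation = 16-18 h cell attachment, then 6 h compound exposure, 37 °C | detection = luminescence read with Steady-Glo | read-out = percent activation relative to tunicamycin control | controls = tunicamycin high control, DMSO low control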
T cruzi repl – T. cruzi replication inhibition; T. cruzi beta-gal in NIH3T3, luminescence, 90 h; inhibition, % (concentration not given with the values); actives 1.4% (n = 300,000);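 active = mean inhibition across valid replicates above about 55%, limit read from the data; inconclusive = mean below that limit but half or more replicates reach it; inactive = mean below it, under half of replicates reach it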;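 also: signal also drops with host cell toxicity which is not excluded here; 0% = plate median of DMSO wells and 100% = zero luminescence signal; higher percent means less beta-gal luminescence so fewer parasites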
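assay system = mouse NIH/3T3 fibroblasts infected with β-gal-expressing T. cruzi Tulahuen C4 | input = 5,000 NIH/3T3 host cells per well | buffer or medium = DMEM plus 2% FBS | timing = 3 h host attachment, then at least 90 h co-culture | measured by = GalScreen luminescence, 60 min | evaluation = luminescence reflecting intracellular parasite burden, expressed as percent inhibition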
XBP1 UPR activ – activators of adaptive arm of unfolded protein response (XBP1); CHO-XBP1 luciferase reporter, IRE1-XBP1 UPR activation, luminescence; percent of tunicamycin response, DMSO as zero; activation, % at 20 µM; actives 0.33% (n = 330,000);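 active = versus positive control, 20 µM dose yields 30% or more activation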;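 also: 100% = tunicamycin at 10 µg/mL and 0% = DMSO only wells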
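Material: CHO-XBP1 cells stably carrying IRE1-XBP1-driven luciferase reporter / Amount: 1000 cells per well / Compound: 20 µM, 1% DMSO / Times: 6 h treatment, 37 °C / Detection: luciferase luminescence / Measure: % activation of reporter signal versus tunicamycin and DMSO controls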
Mdm2-MdmX inh – human Mdm2/MdmX binding inhibition. AID 485346. SaOS-2 split-luciferase Mdm2/MdmX complementation, luminescence. O15151+Q00987. actives 3% (n = 330,000). inhibition, % at 8 µM;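 active = inhibition of at least 50% at 8 µM in the primary screen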
Target sequence (O15151 whole entry, looked up): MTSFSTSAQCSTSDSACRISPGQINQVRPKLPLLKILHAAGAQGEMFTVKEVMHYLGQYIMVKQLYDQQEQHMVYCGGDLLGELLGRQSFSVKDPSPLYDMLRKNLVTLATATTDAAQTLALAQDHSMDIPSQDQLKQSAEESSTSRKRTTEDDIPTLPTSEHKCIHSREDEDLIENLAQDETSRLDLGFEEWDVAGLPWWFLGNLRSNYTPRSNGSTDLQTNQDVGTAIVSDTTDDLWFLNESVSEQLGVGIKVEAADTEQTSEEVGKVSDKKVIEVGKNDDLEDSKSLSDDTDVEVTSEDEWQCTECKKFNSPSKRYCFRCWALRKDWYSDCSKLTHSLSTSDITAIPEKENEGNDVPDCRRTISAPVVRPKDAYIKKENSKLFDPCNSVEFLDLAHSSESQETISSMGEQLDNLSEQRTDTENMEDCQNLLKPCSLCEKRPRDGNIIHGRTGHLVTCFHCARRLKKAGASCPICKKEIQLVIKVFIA
Target sequence (Q00987 whole entry, looked up): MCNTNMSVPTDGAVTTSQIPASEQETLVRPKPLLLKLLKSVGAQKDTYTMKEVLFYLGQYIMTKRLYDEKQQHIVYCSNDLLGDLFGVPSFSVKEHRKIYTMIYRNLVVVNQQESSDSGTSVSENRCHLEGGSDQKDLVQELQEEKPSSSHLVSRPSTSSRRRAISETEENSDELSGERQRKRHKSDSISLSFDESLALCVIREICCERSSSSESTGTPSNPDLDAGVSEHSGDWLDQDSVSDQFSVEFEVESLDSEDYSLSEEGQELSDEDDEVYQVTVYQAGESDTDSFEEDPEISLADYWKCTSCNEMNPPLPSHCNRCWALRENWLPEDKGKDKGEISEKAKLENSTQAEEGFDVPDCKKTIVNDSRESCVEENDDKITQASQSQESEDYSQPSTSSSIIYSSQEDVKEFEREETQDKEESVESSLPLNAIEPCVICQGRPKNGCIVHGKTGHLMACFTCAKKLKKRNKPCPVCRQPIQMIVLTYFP
CSC inhib – blocks cancer stem cells. actives 1.1% (n = 300,000). inhibition, % at 7.5 µM. cancer stem cell-like cells viability, luminescence; in the data active = inhibition above about 75%; inconclusive = no clear call, values can overlap the other calls; tested in HMLE shEcad cells
Mdm2 MdmX conf – human Mdm2/MdmX binding inhibition, confirmed | shares compounds with Mdm2-MdmX inh | luminescent assay | inhibition, % at 8 µM | actives 55% (n = 10,000); in the data active = inhibition above about 40%
Full FLuc ctr – counter-screen for Mdm2/MdmX inhibitors: full-length luciferase; shares compounds with Mdm2-MdmX inh; SaOS-2 full-length luciferase counterscreen, luminescence; inhibition, % at 8 µM; actives 77% (n = 6,200); AID 504607;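 active = mean inhibition at 8 µM reaching about 37%, which flags the compound as non-specific, limit read from the data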;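 also: p53-null SaOS-2 cells with luciferase driven by a doxycycline-inducible promoter; compound on cells about two nights before reading with doxycycline added after day one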
Active calls of the source: *; ? = inconclusive; . = no result given; + = active, no number.

SMILES	Beta apoptosis	CHOP UPR activ	T cruzi repl	XBP1 UPR activ	Mdm2-MdmX inh	CSC inhib	Mdm2 MdmX conf	Full FLuc ctr
CC(C)c1ccc(N=c2c([N+](=O)[O-])nn(-c3ccc4c(c3)OCCO4)n2O)cc1	0	-1	53	-1	5	23	.	.
COc1nn(-c2ccccc2)c(=O)c(Cl)c1Cl	-8	19	53	-9	100*	1	62*	18
COc1ccc2c(c1)C(=O)[C@H](O)[C@@H](c1ccc(OC)c(Br)c1)O2	109*	2	14	-2	71*	108*	-6	.
Cc1ccc(C(=O)O/N=C(\N)c2ccc(C(F)(F)F)cn2)cc1	.	4	4	0	57*	.	-16	.
CC1CCc2nc(NC(=O)C3COc4ccccc4O3)sc2C1 (stereo not drawn)	11	-6	17	-9	52*	18	77*	+
CCOC(=O)C1CCCN(C(=O)CCCn2c(=O)c3cccn3c3cccnc32)C1 (stereo not drawn)	-2	0	2	-5	17	-22	.	.
O=C1CCCC(O)=C1C=NCc1ccccc1	-11	1	-14	0	-16	6	.	.
Fc1ccc2c(Cl)c(-c3nnc(-c4cccs4)o3)sc2c1	-6	5	-1	-1	84*	-11	-138	.
CCOc1ccccc1NC(=O)c1cc(-c2cc(OC)c(OC)c(OC)c2)nc2ccccc12	9	4	36	4	55*	-9	30	.
O=C(NCc1ccccc1F)C12CC3CC(CC(C3)C1)C2	0	-2	5	-3	-7	-9	.	.
NC(N)=NN=C1CCCCCCCCCCC1	19	1	31	-1	60*	11	43*	58*
S=C(NCCN(C1CCCCC1)C1CCCC1)Nc1cccc(Cl)c1	12	2	32	0	62*	34	37	63*
COc1ccc(-c2csc3nc(C)nc(N4CCN(C(C)=O)CC4)c23)cc1OC	0	-1	1	0	-6	4	.	.
Clc1ccc2nc(N3CCNCC3)nc(-c3ccccc3)c2c1	1	2	4	23	64*	18	21	.
COc1ccccc1-c1c(C#N)c(N)nc2c1CCc1ccccc1-2	.	17	44	7	70*	.	70*	53*
O=C(COc1c(Br)cc(Br)c2cccnc12)N1CCCCC1	-1	0	12	2	6	-1	.	.
CC(C)Cn1cnc2c(c(-c3ccccc3)c(-c3ccccc3)n2Cc2ccco2)c1=N	56	3	60*	4	91*	58	-2	.
N#Cc1ccsc1NC(=O)c1cccc([N+](=O)[O-])c1	17	3	-12	2	-6	24	.	.
COc1cc(C(=O)O/N=C(\N)c2cccc([N+](=O)[O-])c2)cc(OC)c1OC	.	2	13	4	74*	-4	36	103*
O=C(N/C(=C/c1ccccc1Cl)C(=O)N1CCCCC1)c1ccco1	9	0	7	-2	5	-9	.	.
COC(=O)c1ccc(Nc2cc(C)nc(-c3ccccc3O)n2)cc1	3	-2	3	1	5	16	.	.
O=C1/C(=C\c2cccc([N+](=O)[O-])c2O)SC(=S)N1Cc1ccccc1	7	.	-2	.	.	35	.	.
Cc1ccc(CN=C2NC(=O)C(CC(=O)NCCc3ccccc3)S2)cc1 (stereo not drawn)	-6	0	-1	-1	15	3	.	.
CC[C@]12c3[nH]c4ccc(Cl)cc4c3CCN1C(=O)[C@@H](CC(=O)NC(C)(C)C)C[C@@H]2C(=O)N1CCN(C(=O)c2ccco2)CC1	.	2	.	3	45	.	.	.
Nn1c(SCC(=O)N2CCOCC2)nnc1C1CC1	-1	0	-20	-1	-2	8	.	.
SMILES	Beta apoptosis	CHOP UPR activ	T cruzi repl	XBP1 UPR activ	Mdm2-MdmX inh	CSC inhib	Mdm2 MdmX conf	Full FLuc ctr
C=CCn1c(N)c(C(=O)Nc2cccc(C)c2)c2nc3ccccc3nc21	-1	2	46	3	67*	25	21	.
COc1cc(-c2ccc3c(=O)c4ccccc4sc3c2)cc(OC)c1OC	10	3	.	1	41	16	.	.
COc1ccc(N2CCN(C(c3ccccc3)c3sc4nc(C)nn4c3O)CC2)cc1 (stereo not drawn)	-7	2	-1	-2	26	21	.	.
C=C(C)CSc1cc(C)nc2c(-c3ccccc3)c(C)nn12	7	1	36	2	29	38	.	.
Nc1c(Cl)cc(-c2csc(N3CCCC3c3nc4cc(Cl)c(N5CCCCC5)cc4n3CCCO)n2)cc1Cl (stereo not drawn)	0	-1	8	3	85*	-5	22	.
Cn1c2ccccc2c(=O)c2c(=O)n(-c3ccccc3)c(C3CCCCC3)nc21	9	3	35	-1	-14	-7	.	.
Cc1ccc(Nc2c(N)c(=O)oc3ccccc23)cc1	8	-1	-11	0	58*	41	37	.
Cc1ccc(S(=O)(=O)N(CC(=O)Nc2cccc([N+](=O)[O-])c2)C2CCCCC2)cc1	17	0	-4	-5	-10	.	.	.
CC(C)(C)[C@]1(O)CCN2C[C@H]3c4ccccc4CCc4cccc(c43)[C@@H]2C1	4	1	30	-8	66*	-4	36	84*
CC1CCN(S(=O)(=O)c2ccc(C(=O)Nc3nnc(-c4ccco4)o3)cc2)CC1	9	3	-19	-3	54*	17	48*	34
CCN(CC)c1ccc(N2C(=O)/C(=C/c3cccs3)SC2=S)cc1	3	3	12	2	52*	0	20	.
COc1ccc(-c2cc3c(=O)n(CC(=O)NCc4ccc(Cl)cc4)ncn3n2)cc1	14	3	-28	1	64*	3	6	.
COc1cc(-c2c(-c3ccsc3)sc3ccccc23)cc(OC)c1OC	-1	3	.	-1	23	42	.	.
